# Source: PubChem BioAssay
# Hits are enriched below; roughly 4.1% of the tested compounds scored in any of these assays.
# NF-kB expr up = raises NF-kB expression in human neuronal cells; NF-kB reporter expression; hits give high values; fold change at 12.5 µM; hit rate 1.6% among 190,000; AID 1239; in the data active = fold change above about 3.3
# APP 5'UTR act = activates APP 5'UTR luciferase reporter. SH-SY5Y APP 5'UTR luciferase reporter, luminescence; zero percent = DMSO vehicle wells. activation, % at 2 µM. hit rate 1% among 190,000;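 active = activation above a set limit, based on mean plus 3 SD of controls, cut at about 140% in these data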
# FLuc stim CS = firefly luciferase counter-screen for stimulation assays | P08659 | ATPlite luciferase biochemical, luminescence, 10 min; 0 = ATP-free wells, 1 = DMSO control | activation factor at 10 µM | 200,000 tested, under 10 active | AID 1027;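 active = luciferase activation factor, scaled between plate controls, of at least 2 with compound at 10 µM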
#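 System: cell-free luciferase reagent; medium: PBS as buffer for the ATP substrate; doses: test compounds dosed from 2 mM stocks in 100% DMSO; incubation: 10 min, room temperature; measured by: luminescence from luciferase reaction; read-out: luciferase activation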
# FLuc inh counter = Photinus pyralis luciferase inhibition counter-screen. AID 1006. inhibition, % at 10 µM. ATPLite firefly luciferase biochemical luminescence, 10 min. hit rate 1.5% among 200,000;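 active = inhibition above about 50% when tested at 10 µM, limit read from the data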
# STAT1 activator = STAT1 signaling activation; NIH 3T3 STAT1-luciferase reporter, IFN-gamma, luminescence; 100% = IFN-gamma alone, no compound; activation (% of control), % at 5.5 µM; hit rate 2.6% among 200,000; AID 932;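 active = activation above the screen-wide mean activation plus 3 SD, cut at about 130% in these data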
# Numbers stand for hits; – = inactive; · = no result given.
SMILES,NF-kB expr up,APP 5'UTR act,FLuc stim CS,FLuc inh counter,STAT1 activator
O=C(NC1CCCC1)C(c1cccs1)N(C(=O)c1ccco1)c1ccc2c(c1)OCCO2 (stereo unspecified),–,–,–,–,–
CC(C)Cc1ccc(/C=C/C(=O)N2CCCCC2)cc1,4.18,–,–,–,139.1
CCOC(=O)N1CCN(c2ccc(Cl)cc2)CC1,–,–,–,–,–
O=C(CN1CCN(S(=O)(=O)c2ccccc2[N+](=O)[O-])CC1)NC(=O)NCc1ccco1,–,–,–,–,–
O=C(NC1=NCCS1)c1ccc(OCC2CCCO2)cc1 (stereo unspecified),–,–,–,–,–
O=C(Nc1ccccn1)C12CC3CC(CC(C3)C1)C2,–,–,–,–,–
Cc1ccc(C)c(NC(=S)NNC(=O)c2csc3c2CCCC3)c1,–,–,–,–,–
Cc1cc(-c2nc3ncccc3o2)ccc1N,–,–,–,–,138.6
COc1cc([C@@H]2c3cc4c(cc3[C@H](O)[C@H]3COC(=O)[C@H]23)OCO4)cc(OC)c1OC,3.9,–,–,–,–
O=c1c2ccccc2cnn1-c1nc2ccccc2[nH]1,–,–,–,98,–
Cc1cc(C)c(C#N)c(SCc2nc3ccccc3c(=O)[nH]2)n1,–,153,–,–,–
O=C(CCc1ccccc1)Nc1ccc2c(c1)OCCO2,4.5,–,–,–,145
COc1cccc(C2CC(c3ccc(Cl)cc3Cl)n3nc(N)nc3N2)c1 (stereo unspecified),–,·,–,–,–
O=C(Nc1ccc(S(=O)(=O)Nc2ncccn2)cc1)c1cccnc1,–,–,–,–,134
CC(=O)c1cnn(-c2ccccc2)c1C,–,–,–,–,–
COc1cccc2sc(N(C)c3ccccc3)nc12,5.8,218,–,85,150
Cc1ccc(Nc2nnc(SCc3cc(=O)n4cc(C)ccc4n3)s2)cc1,–,–,–,–,–
O=[N+]([O-])c1cccc(-c2ccc(SCc3ccccn3)nn2)c1,–,–,–,–,135
O=C(N/N=C/c1ccccc1F)NC1CCCCC1,–,–,–,–,130
Fc1ccc(N2CCN(c3nc(CN4CCOCC4)nc4scc(-c5ccccc5)c34)CC2)cc1,–,–,–,–,–
O=C(CSc1nnc2ccccn12)c1ccc(Cl)cc1,–,–,–,–,–
Nc1cc2sc(-c3ccc(C(=O)O)cc3)nc2cc1Cl,–,–,–,76.3,–
Cc1ccc2nc(Cc3ccc(N)cc3)oc2c1,–,–,–,–,–
CCCCn1c(/N=C/c2c[nH]c3ccccc23)nc2ccccc21,–,–,–,–,–
COc1cccc(-c2nc(-c3ccccn3)no2)c1,–,–,–,93,–
SMILES,NF-kB expr up,APP 5'UTR act,FLuc stim CS,FLuc inh counter,STAT1 activator
CCC(C)C(NC(=O)C1CCC(C)CC1)C(=O)Nc1ccc(OC)cc1OC (stereo unspecified),–,–,–,–,–
Cc1cnc(NC(=O)c2ccc(OCC3CCCO3)cc2)s1 (stereo unspecified),3.9,–,–,95,–
CC(=O)Nc1cccc(C(=O)/C=C/c2ccc(C)cc2)c1,–,–,–,–,–
CCOCC(=O)Nc1cccc(SC)c1,–,–,–,–,–
O/C(=C\c1ccc2ccccc2n1)c1ccc(O)cc1O,8.1,158,–,83,–
COCCn1c(C)cc(C(=O)CSc2nnc(C)s2)c1C,–,–,–,70,–
CS(=O)(=O)Nc1ccc(Br)cc1C(=O)c1ccccc1,–,–,–,–,–
COc1ccc(/C=N/Nc2nc3ccccc3o2)cc1O,8.6,137,–,66,–
CC(C)(C)c1ccc(OCC(=O)Nc2ccc(-c3nc4cccnc4o3)cc2)cc1,–,–,–,–,–
Brc1ccc(-c2noc(CCc3ccccc3)n2)cc1,·,–,·,·,–
CCOC(=O)Cc1c(C)nc2c(-c3ccc(Cl)cc3)cnn2c1C,–,–,–,–,–
N#C/C(=N\Nc1cccc(F)c1)C(=N)N1CCCCCC1,5.25,149.9,–,62.3,144.7
O=C1CC(/C=C/c2ccccc2)=Nc2ccccc2N1,4,–,–,–,142
CCN1CCCc2cc(CN(CCN3CCOCC3)C(=S)Nc3cccc(Cl)c3)ccc21,8.1,–,–,–,–
Cc1cc(C)cc(NC(=S)/N=C(\N)Nc2nc(C)c3ccccc3n2)c1,–,–,–,–,–
CC(=O)c1ccc(NC(=O)Nc2cccc(Cl)c2)cc1,3.6,–,–,–,–
Cc1ccc(OCCOc2ccc(Br)cc2)c([N+](=O)[O-])n1,–,–,–,–,135
